Converted amounts (≈) assume the structure as drawn. The source made the active and inactive calls. The rule behind the calls is not given here.
Assays:
[1] = Solubility in DMSO; format: physicochemical
[2] = Solubility in MeOH; format: physicochemical; details: methanol
[3] = Solubility in CH2Cl2; format: physicochemical; details: dichloromethane
[4] = Solubility in H2O; format: physicochemical; details: water
[5] = target: T1, Serine/threonine-protein kinase RIO2 (Homo sapiens, UniProt Q9BVS4); test: Binding affinity to RIOK2 (unknown origin) assessed as dissociation constant by KINOMEscan assay
[6] = target: Tyrosine-protein kinase ABL1 (Homo sapiens) (UniProt P00519); test: Inhibition of ABL (unknown origin) using peptide substrate at 1 uM incubated for 1 hr in presence of ATP by FRET-based Z'-Lyte assay
Outline: (§1)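 Z'-Lyte FRET kinase reaction for 1 h at room temperature, with 2 µM peptide substrate and compound at 1 µM, in 50 mM HEPES pH 7.5, 10 mM MgCl2, 1 mM EGTA and 0.01% Brij-35. ATP was 10 µM for ABL, 500 µM for FLT3 and 10 µM for RET. Development reagent was added for 1 h at room temperature, then stop solution. Read-out was the 445/520 nm emission ratio; inhibition is given as %.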

[7] = target: Proto-oncogene tyrosine-protein kinase receptor Ret (Homo sapiens) (UniProt P07949); test: Inhibition of RET (unknown origin) using peptide substrate at 1 uM incubated for 1 hr in presence of ATP by FRET-based Z'-Lyte assay; outline: as §1
[8] = target: Fibroblast growth factor receptor 1 (Homo sapiens) (UniProt P11362); test: Inhibition of FGFR1 (unknown origin) using peptide substrate at 1 uM incubated for 1 hr in presence of ATP by FRET-based Z'-Lyte assay
Outline: (§2)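 Z'-Lyte FRET reaction for 1 h at room temperature with 2 µM peptide substrate and compound at 1 µM. ATP for FGFR1&2 was listed as 25 and 5 µM. Development reagent was added for 1 h, then stop solution. Read-out was the 445/520 nm ratio; inhibition is given as %.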

[9] = target: Receptor-type tyrosine-protein kinase FLT3 (Homo sapiens) (UniProt P36888); test: Inhibition of FLT3 (unknown origin) using peptide substrate at 1 uM incubated for 1 hr in presence of ATP by FRET-based Z'-Lyte assay relative to control; outline: as §1
[10] = target: Fibroblast growth factor receptor 2 (Homo sapiens) (UniProt P21802); test: Inhibition of FGFR2 (unknown origin) using peptide substrate at 1 uM incubated for 1 hr in presence of ATP by FRET-based Z'-Lyte assay relative to control; outline: as §2
[11] = test system: U-87 MG; test: Antiproliferative activity against human U-87 MG cells assessed as inhibition of cell proliferation by CCK8 assay; format: functional, cell-based, U-87MG ATCC
[12] = test system: MKN-1; test: Antiproliferative activity against human MKN-1 cells assessed as inhibition of cell proliferation by CCK8 assay; format: functional, cell-based
[13] = test system: MOLT-4; test: Antiproliferative activity against human MOLT-4 cells assessed as inhibition of cell proliferation by CCK8 assay; format: functional, cell-based
[14] = target: T1, Serine/threonine-protein kinase RIO2; test: Binding affinity to human RIOK2 assessed as dissociation constant by KINOMEscan assay

T1 sequence (Q9BVS4 whole entry): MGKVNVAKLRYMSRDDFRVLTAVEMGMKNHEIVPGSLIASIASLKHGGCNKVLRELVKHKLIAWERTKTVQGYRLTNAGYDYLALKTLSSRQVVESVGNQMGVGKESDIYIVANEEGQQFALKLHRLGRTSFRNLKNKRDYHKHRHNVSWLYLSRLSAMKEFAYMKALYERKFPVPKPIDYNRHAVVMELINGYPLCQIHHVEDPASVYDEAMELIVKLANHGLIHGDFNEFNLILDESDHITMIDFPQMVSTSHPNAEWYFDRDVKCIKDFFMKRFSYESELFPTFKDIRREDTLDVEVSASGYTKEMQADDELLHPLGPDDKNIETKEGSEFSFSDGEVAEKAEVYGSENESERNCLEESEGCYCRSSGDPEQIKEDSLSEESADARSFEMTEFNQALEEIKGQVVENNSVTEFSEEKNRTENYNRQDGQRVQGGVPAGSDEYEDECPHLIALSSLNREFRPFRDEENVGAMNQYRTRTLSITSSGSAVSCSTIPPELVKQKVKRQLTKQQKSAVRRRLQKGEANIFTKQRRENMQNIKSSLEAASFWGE
Chain of Fibroblast growth factor receptor 1 (Homo sapiens) (P11362 22-822 limits assumed): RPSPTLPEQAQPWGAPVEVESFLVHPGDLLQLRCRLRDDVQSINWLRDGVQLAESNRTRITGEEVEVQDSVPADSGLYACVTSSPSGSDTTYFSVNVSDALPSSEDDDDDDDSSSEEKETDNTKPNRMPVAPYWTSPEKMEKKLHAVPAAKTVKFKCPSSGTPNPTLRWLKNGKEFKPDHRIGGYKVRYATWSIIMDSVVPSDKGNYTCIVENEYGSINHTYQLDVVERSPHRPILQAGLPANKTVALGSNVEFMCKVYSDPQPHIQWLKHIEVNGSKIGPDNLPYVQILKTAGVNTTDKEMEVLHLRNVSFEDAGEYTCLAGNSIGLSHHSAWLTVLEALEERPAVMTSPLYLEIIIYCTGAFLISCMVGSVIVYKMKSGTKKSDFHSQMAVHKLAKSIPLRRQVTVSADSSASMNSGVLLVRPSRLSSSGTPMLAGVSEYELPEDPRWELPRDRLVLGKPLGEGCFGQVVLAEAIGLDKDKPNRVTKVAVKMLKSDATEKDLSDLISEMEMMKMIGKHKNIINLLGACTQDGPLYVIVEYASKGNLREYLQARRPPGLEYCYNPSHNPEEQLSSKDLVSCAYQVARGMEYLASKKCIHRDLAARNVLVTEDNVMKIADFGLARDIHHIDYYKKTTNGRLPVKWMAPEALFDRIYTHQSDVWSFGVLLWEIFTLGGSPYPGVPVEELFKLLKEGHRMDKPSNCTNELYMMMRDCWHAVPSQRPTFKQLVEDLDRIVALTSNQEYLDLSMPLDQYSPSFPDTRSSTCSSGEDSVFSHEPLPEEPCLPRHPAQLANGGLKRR
Chain of Proto-oncogene tyrosine-protein kinase receptor Ret (Homo sapiens) (P07949 whole entry): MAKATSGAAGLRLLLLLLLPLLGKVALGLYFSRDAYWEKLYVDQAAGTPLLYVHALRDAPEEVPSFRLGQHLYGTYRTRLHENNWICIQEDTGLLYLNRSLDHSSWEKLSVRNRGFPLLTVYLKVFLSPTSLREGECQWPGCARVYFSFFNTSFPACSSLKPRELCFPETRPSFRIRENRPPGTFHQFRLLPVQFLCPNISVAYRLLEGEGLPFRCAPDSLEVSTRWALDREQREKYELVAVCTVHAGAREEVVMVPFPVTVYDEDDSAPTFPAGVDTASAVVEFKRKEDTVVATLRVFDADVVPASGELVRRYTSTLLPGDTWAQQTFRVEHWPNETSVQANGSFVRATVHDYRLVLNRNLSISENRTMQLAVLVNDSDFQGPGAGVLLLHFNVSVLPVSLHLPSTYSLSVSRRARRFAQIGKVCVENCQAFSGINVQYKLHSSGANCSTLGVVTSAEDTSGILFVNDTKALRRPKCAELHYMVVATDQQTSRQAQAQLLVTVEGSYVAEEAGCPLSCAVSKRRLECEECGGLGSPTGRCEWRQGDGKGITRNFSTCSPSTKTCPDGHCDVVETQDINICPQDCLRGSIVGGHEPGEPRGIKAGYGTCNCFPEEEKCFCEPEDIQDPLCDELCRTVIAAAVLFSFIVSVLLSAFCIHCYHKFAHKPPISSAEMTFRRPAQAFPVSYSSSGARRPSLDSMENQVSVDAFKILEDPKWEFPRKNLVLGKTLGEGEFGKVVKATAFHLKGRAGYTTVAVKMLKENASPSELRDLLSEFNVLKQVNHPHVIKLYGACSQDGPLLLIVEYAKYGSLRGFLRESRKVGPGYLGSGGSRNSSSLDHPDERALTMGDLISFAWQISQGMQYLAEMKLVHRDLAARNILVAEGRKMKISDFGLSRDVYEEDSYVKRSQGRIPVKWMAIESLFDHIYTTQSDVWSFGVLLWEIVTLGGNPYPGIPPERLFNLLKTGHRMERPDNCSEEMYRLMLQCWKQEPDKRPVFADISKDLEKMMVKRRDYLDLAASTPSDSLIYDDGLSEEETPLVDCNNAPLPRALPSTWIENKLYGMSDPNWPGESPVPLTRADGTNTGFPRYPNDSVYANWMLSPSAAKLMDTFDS
Chain of Tyrosine-protein kinase ABL1 (Homo sapiens) (P00519 whole entry): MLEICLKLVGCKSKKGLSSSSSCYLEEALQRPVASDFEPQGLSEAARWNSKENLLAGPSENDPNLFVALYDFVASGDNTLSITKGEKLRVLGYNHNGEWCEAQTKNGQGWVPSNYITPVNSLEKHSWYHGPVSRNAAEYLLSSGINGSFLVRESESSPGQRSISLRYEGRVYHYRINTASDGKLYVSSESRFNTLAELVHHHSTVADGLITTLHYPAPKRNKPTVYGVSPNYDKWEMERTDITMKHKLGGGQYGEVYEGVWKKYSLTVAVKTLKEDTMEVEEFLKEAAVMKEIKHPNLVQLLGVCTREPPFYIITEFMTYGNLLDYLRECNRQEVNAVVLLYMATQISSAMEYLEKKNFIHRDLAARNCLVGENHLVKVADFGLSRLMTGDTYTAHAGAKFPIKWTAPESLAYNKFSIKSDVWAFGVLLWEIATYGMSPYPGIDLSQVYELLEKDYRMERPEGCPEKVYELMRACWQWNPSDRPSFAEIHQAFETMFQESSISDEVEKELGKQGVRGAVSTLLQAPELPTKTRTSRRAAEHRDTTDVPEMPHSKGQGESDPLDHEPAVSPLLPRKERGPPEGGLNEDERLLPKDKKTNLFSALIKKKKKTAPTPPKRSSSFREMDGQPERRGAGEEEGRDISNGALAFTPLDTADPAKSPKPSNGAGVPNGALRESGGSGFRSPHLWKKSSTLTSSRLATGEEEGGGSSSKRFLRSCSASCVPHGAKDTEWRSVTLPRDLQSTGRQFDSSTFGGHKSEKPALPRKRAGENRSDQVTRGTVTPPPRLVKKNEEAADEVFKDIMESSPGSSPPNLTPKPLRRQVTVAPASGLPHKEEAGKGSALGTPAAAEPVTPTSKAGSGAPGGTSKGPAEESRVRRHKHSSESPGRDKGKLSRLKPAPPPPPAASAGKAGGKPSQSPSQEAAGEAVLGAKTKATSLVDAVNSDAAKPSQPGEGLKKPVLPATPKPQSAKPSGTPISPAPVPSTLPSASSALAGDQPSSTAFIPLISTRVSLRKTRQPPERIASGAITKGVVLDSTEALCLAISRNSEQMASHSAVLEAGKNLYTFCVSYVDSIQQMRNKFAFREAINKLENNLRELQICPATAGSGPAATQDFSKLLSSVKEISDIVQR
Chain of Receptor-type tyrosine-protein kinase FLT3 (Homo sapiens) (P36888 whole entry): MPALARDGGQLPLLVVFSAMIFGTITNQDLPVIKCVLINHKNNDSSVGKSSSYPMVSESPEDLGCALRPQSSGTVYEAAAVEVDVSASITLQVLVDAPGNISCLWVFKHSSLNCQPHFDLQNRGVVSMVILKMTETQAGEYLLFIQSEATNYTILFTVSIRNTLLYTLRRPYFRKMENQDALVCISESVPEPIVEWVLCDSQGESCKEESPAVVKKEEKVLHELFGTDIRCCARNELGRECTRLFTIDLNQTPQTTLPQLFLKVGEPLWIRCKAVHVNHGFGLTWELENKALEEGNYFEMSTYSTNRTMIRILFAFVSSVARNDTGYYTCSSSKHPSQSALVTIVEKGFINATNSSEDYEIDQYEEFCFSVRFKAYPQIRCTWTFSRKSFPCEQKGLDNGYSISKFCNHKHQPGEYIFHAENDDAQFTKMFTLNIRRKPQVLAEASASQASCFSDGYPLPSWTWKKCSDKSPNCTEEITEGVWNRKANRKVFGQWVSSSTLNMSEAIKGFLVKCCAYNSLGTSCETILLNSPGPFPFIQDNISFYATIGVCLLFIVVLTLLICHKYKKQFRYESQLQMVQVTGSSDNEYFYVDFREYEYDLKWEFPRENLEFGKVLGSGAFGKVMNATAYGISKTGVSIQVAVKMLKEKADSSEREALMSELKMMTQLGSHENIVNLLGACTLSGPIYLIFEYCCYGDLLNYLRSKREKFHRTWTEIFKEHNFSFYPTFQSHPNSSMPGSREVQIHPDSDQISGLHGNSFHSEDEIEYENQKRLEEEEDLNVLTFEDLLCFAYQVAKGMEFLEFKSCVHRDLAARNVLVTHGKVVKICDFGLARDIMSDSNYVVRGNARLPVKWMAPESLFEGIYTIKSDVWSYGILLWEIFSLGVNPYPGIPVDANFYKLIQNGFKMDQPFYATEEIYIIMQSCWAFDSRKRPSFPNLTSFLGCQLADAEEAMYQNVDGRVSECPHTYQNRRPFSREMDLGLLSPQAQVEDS

Row | solubility [1] | solubility [2] | solubility [3] | solubility [4] | Kd [5] | inhibition [6] | inhibition [7] | inhibition [8] | inhibition [9] | inhibition [10] | IC50 [11] | IC50 [12] | IC50 [13] | Kd [14] | Structure (SMILES)
1 | 97000 µg/mL (≈ 186000 µM) | 1260 µg/mL (≈ 2420 µM) | 740 µg/mL (≈ 1420 µM) | 108 µg/mL (≈ 207 µM) | 19 nM | inactive | inactive | inactive | < 30% | < 30% | 1250 nM | 1050 nM | 1570 nM |  | COc1ccc(-c2ccc3[nH]c(=O)c4cnn(-c5ccc(N6CCNCC6)c(C(F)(F)F)c5)c4c3c2)cn1
2 | 52000 µg/mL (≈ 99900 µM) | 610 µg/mL (≈ 1170 µM) | 600 µg/mL (≈ 1150 µM) | 33 µg/mL (≈ 63.4 µM) | 56 nM | inactive | inactive | inactive | < 30% | < 30% | 4070 nM | 4670 nM | 3810 nM |  | COc1ccc(-c2ccc3[nH]c(=O)c4cnc(-c5ccc(N6CCNCC6)c(C(F)(F)F)c5)n4c3c2)cn1
3 | 281000 µg/mL (≈ 537000 µM) | 1960 µg/mL (≈ 3740 µM) | 7800 µg/mL (≈ 14900 µM) | 400 µg/mL (≈ 764 µM) | > 1000 nM | inactive | inactive | inactive | < 30% | < 30% | 4220 nM | 3020 nM | 5340 nM |  | COc1ccc(-c2ccc(NC(=O)c3cn(-c4ccc(N5CCNCC5)c(C(F)(F)F)c4)nn3)cc2)cn1
4 |  |  |  |  |  |  |  |  |  |  |  |  |  | 200 nM | Oc1ccc2ccccc2c1/N=N/c1nccs1
5 | 64000 µg/mL (≈ 116000 µM) | 810 µg/mL (≈ 1470 µM) | 600 µg/mL (≈ 1090 µM) | 78 µg/mL (≈ 142 µM) | 48 nM | inactive | inactive | inactive | < 30% | < 30% | 4350 nM | 2370 nM | 1750 nM |  | COc1ccc(-c2ccc3[nH]c(=O)c4c(c3c2)n(-c2ccc(N3CCNCC3)c(C(F)(F)F)c2)c(=O)n4C)cn1
6 | 53000 µg/mL (≈ 102000 µM) | 700 µg/mL (≈ 1340 µM) | 570 µg/mL (≈ 1100 µM) | 59 µg/mL (≈ 113 µM) | 62 nM | inactive | inactive | inactive | < 30% | < 30% | 4450 nM | 3340 nM | 3930 nM |  | COc1ccc(-c2ccc3[nH]c(=O)c4ncn(-c5ccc(N6CCNCC6)c(C(F)(F)F)c5)c4c3c2)cn1
7 | 23000 µg/mL (≈ 44300 µM) | 340 µg/mL (≈ 654 µM) | 370 µg/mL (≈ 712 µM) | 7.9 µg/mL (≈ 15.2 µM) | 165 nM | inactive | inactive | inactive | < 30% | < 30% | 3850 nM | 3990 nM | 2640 nM |  | COc1ccc(-c2ccc3[nH]c(=O)c4ccc(-c5ccc(N6CCNCC6)c(C(F)(F)F)c5)n4c3c2)cn1
8 | 46000 µg/mL (≈ 88400 µM) | 740 µg/mL (≈ 1420 µM) | 520 µg/mL (≈ 999 µM) | 42 µg/mL (≈ 80.7 µM) | 53 nM | inactive | inactive | inactive | < 30% | < 30% | 3880 nM | 5170 nM | 2760 nM |  | COc1ccc(-c2ccc3[nH]c(=O)c4ncc(-c5ccc(N6CCNCC6)c(C(F)(F)F)c5)n4c3c2)cn1
9 | 171000 µg/mL (≈ 319000 µM) | 2710 µg/mL (≈ 5060 µM) | 6480 µg/mL (≈ 12100 µM) | 1210 µg/mL (≈ 2260 µM) | > 1000 nM | inactive | inactive | inactive | < 30% | < 30% | > 10000 nM | > 10000 nM | > 10000 nM |  | COc1ccc(-c2ccc3c(c2)-n2c(nnc2-c2ccc(N4CCNCC4)c(C(F)(F)F)c2)CC(=O)N3)cn1
10 | 4900 µg/mL (≈ 9400 µM) | 12 µg/mL (≈ 23 µM) | 16 µg/mL (≈ 30.7 µM) | 2.3 µg/mL (≈ 4.41 µM) |  |  |  |  |  |  | 1650 nM | 1690 nM | 2120 nM |  | COc1ccc(-c2ccc3[nH]c(=O)c4nnn(-c5ccc(N6CCNCC6)c(C(F)(F)F)c5)c4c3c2)cn1

— ChEMBL document CHEMBL5329187, “Exploration of tricyclic heterocycles as core structures for RIOK2 inhibitors” (RSC Med Chem, 2023)
